M1 antag: M1 muscarinic receptor (rat) antagonism. P08482. CHO-M1 cells, Fluo-4 calcium, ACh EC80 antagonist mode; hits give low values. B-score at 10 µM. 64,000 compounds, 3.4% hits;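 active = calcium fluorescence response, raw or row-and-column corrected B-score, differing from the plate sample mean either way at a set confidence level, mostly lower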
Htt clearance: compounds clearing mutant huntingtin protein | 47,000 compounds, 0.42% hits | inhibition, % at 1.5 µM | AID 853 | HeLa Exon1htt(103Q)mCFP, aggregate imaging; zero = plate's median compound well;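 active = inhibition of aggregate fluorescence above about 70%, also judged a hit by eye on the cell image, limit read from the data, passing the limit was not always enough; inconclusive = no rule stated for this call; inactive = not judged a hit on image review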;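 also: cells exposed to compound for three days before fixation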
D1 mod: allosterically modulates the human D1 dopamine receptor | HEK293 D1, CRE-luciferase, dopamine EC30 potentiation; actives deviate in either direction | B-score at 10 µM | 58,000 compounds, 5.9% hits | AID 641;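 active = luminescence count or its row- and column-corrected plate score outside the 99.7% band of the plate's sample wells, on either side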
RORA act: activators of human nuclear receptor RORA; P35398; CHO-K1 Gal4-RORA LBD luciferase reporter, luminescence; percent increase over mock-subtracted basal signal; activation, % at 10 µM; 65,000 compounds, 1.5% hits; AID 560;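 active = activation above the mean of all tested compounds plus 3 SD, cut at about 49% in these data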;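 also: 0% = DMSO-treated RORA cells and 100% = added signal equal to DMSO minus mock-transfected cells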
SF-1 act: activates the human nuclear receptor SF-1; AID 522; 65,000 compounds, 1.9% hits; activation, % at 10 µM; CHO-K1 Gal4-SF-1 LBD luciferase reporter; % increase over DMSO SF-1-specific signal; Q13285;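 active = activation above the mean activation of all tested compounds plus 3 SD, cut at about 50% in these data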
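System: CHO-K1 cells with Gal4–hSF-1 LBD chimera plus Gal4-driven luciferase; quantity: 4,000 CHO-K1 cells per well; compound: one dose, 10 µM compound, 1% DMSO; times: 20 h compound treatment, 37 °C; measured by: SteadyLite luciferase luminescence; read-out: percent activation versus DMSO; benchmarks: DMSO and mock-transfected background; replicates: one test per compound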
M1 agonist: activates the M1 muscarinic receptor. CHO-M1 cells, Fluo-4 calcium fluorescence, agonist mode; hits give high values. B-score at 10 µM. AID 626. 64,000 compounds, 3% hits;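 active = fluorescence rise, raw or as B-score row- and column-corrected plate score, outside the 99.7% band of its plate's samples, either direction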
M1 ag confirm: confirmation of rat M1 muscarinic receptor agonists; shares compounds with M1 agonist; fluorescence change (max-min) at 10 µM; CHO-M1 cells, Fluo-4 calcium fluorescence, agonist mode; actives lie on both sides; 1,700 compounds, 19% hits; AID 1488;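 active = fluorescence change differs from the solvent-only DMSO control mean at a set confidence level in both duplicate runs; inconclusive = differs from solvent-only control mean in just one of two runs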;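 also: an EC20 dose of acetylcholine follows compound addition during the same imaging run; raw fluorescence intensity difference in instrument units with no normalization to controls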
M4 agonist ctr: activates rat M4 receptor in counter-screen for M1 agonists; shares compounds with M1 agonist; CHO M4/Gqi5 cells, Fluo-4 calcium fluorescence, agonist mode; actives lie on both sides; fluorescence change (max-min) at 10 µM; 1,700 compounds, 9% hits; AID 1741;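 active = fluorescence change differing from the plate's solvent-only control wells at 99.7% confidence in both duplicates, whether higher or lower; inconclusive = differs from solvent controls in only one of two duplicates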
Target sequence (P08485 whole entry, looked up): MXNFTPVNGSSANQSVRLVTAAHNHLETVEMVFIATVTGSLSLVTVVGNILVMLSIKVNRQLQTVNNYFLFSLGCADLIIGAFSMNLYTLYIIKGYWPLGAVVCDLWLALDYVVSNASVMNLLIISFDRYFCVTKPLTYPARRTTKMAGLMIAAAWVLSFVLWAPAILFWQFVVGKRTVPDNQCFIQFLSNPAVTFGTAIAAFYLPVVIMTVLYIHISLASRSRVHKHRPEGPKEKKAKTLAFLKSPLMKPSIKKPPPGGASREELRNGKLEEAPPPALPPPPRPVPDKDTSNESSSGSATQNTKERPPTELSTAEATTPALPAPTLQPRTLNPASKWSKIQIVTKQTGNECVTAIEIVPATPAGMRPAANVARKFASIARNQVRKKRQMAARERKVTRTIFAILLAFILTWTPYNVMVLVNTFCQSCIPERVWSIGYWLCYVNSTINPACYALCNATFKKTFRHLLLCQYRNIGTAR
* = called active by the depositor; u = inconclusive; x = no result given. Sampled rows, rich in hits. Any-hit rate of the full collection: about 11%.

SMILES	M1 antag	Htt clearance	D1 mod	RORA act	SF-1 act	M1 agonist	M1 ag confirm	M4 agonist ctr
O=C(c1ccc2c(c1)OCO2)N1CCCC1	x	44	x	x	x	x	x	x
O=C1NC(c2ccccc2)C(C(=O)c2cccs2)=C1O (configuration not stated)	-0.61	-34	-0.82	-5	9	0.11	x	x
CS(=O)(=O)N(CC(=O)N1CCCCCC1)c1ccc2c(c1)OCCO2	-0.14	-11	-0.43	-8	-2	-2.1*	22	-25
CCOc1ccc(NC(=O)CSc2nc(C)c3c(c2C#N)CCCC3)cc1	x	-29	x	x	x	x	x	x
Cc1nc(-c2ccc3c(c2)OCO3)cs1	0.77	-12	x	0	1	-0.67	x	x
COc1ccc(CN2CCCCC2c2cccnc2)c(OC)c1C (configuration not stated)	-1.4	x	0.089	-14	4	-0.0061	x	x
OC(COc1ccccc1Cl)CN1CCN(CC(O)COc2ccccc2Cl)CC1 (configuration not stated)	-0.49	-45	-6.3*	15	18	5.2*	-13	u
CC(=N/O)/C(=N\O)c1ccc(C)o1	0.45	x	-0.67	-6	-15	-0.65	x	x
CCOC(=O)C1CCCN(c2cc(C)nc3cc(-c4ccc(F)cc4)nn23)C1 (configuration not stated)	-3.8*	42	0.24	4	10	30*	386*	-23
CCOc1ccc(-n2c(SCC(N)=O)nc3c(c2=O)SCC3)cc1	0.68	x	-0.1	-29	-14	0.19	x	x
Cc1ccc(N2C(=O)[C@@H]3C(c4ccc(F)cc4)=NO[C@@H]3C2=O)cc1	-0.37	x	0.052	-6	24	6.6*	u	-35
O=C(CP(=O)(c1ccccc1)c1ccccc1)Nn1cnnc1	0.88	x	-0.77	x	x	-1.6	x	x
O=S1(=O)CCN2C(=N1)Sc1c2ccc2c1CCCC2	-0.25	x	0.66	-4	25	-0.049	x	x
Cc1ccc(OCC(=O)Nc2ccc(-c3nc4ncccc4o3)cc2)c(C)c1	-1.2	x	0.41	5	5	3.3*	u	-49
O=C(Cn1cnc2c(nnn2Cc2ccc(F)cc2)c1=O)NCC1CCCO1 (configuration not stated)	0.7	x	-0.22	5	0	-0.22	x	x
Cc1cccc2c1N1C(=O)c3c(C(=O)O)cccc3C1CC2C (configuration not stated)	x	1	x	x	x	x	x	x
COc1ccc(OC)c(N(CC(=O)Nc2cccnc2)S(=O)(=O)c2ccc(OC)c(OC)c2)c1	-0.95	6	x	-11	-8	2.2*	-12	u
O=C(CCn1c(=O)[nH]c2ccccc2c1=O)Nc1ccccc1	0.43	29	-0.28	4	4	11*	-7.7	-31
Cc1ccc(CS(=O)(=O)CCC(=O)NCc2cccs2)cc1	0.56	23	0.34	3	-4	4*	-21	-39
CN(Cc1ccccc1)c1nc2c(c(=O)[nH]c(=O)n2C)n1CCSc1ncccn1	x	2	x	x	x	x	x	x
Cc1c(C(=O)NCc2cccnc2)oc2ccc(S(=O)(=O)N3CCCCC3)cc12	-0.36	0	-0.45	-9	-7	2.1	x	x
Cc1csc(SCC(=O)Nc2cc(C(C)(C)C)nn2-c2ccccc2)n1	-1	x	x	-26	7	2.5*	u	-48
CCOC(=O)c1c(C)n(C)c2ccc(OCC(O)Cn3nc(C)cc3C)cc12 (configuration not stated)	-0.36	38	0.86	-11	-11	2.7*	u	-40
CN(Cc1cccs1)S(=O)(=O)c1cccs1	0.9	-24	0.81	-3	-1	-0.6	x	x
CCOC(=O)N1CCC(NCCNC(=O)c2ccc(Cl)cc2)CC1	-0.87	-10	-0.37	3	-14	18*	115*	1.4
SMILES	M1 antag	Htt clearance	D1 mod	RORA act	SF-1 act	M1 agonist	M1 ag confirm	M4 agonist ctr
Cc1ccc(C)c2[nH]c(=O)c(CCNC(=O)c3cc4ccccc4o3)cc12	-0.091	x	0.9	4	-3	2.9*	u	-45
O=S(=O)(Nc1cccnc1)c1ccc(C2CCCCC2)cc1	-3.1*	x	-0.2	-45	-46	7.1*	12	-15
CC1CCCCC1NC(=O)CSc1nnc(CN2CCOCC2)n1C (configuration not stated)	1	x	0.52	-2	-17	13*	-8.8	-14
Cc1cc(=O)oc2cc(OCC(=O)OCc3nnc(-c4ccccc4)o3)ccc12	-0.17	x	0.62	-10	6	37*	-4.5	-21
CCc1ccc(-c2nc(CSCC(=O)N3CCN(c4ncccn4)CC3)c(C)o2)cc1	-0.46	u	-3.5	-48	-51	8.2*	-15	u
Cc1nc2nc(-c3ccco3)[nH]n2c(=O)c1Cc1ccccc1	1.1	x	-1.1	-7	6	3.6*	-10	-27
CC(C)c1nnc(NC(=O)CCC(=O)N2CCN(C3CCCCC3)CC2)s1	-0.027	-38	-0.087	-9	-7	3.1*	u	-8.6
O=C(CC1SC(=Nc2ccccc2)N(CCCO)C1=O)Nc1ccc(Cl)cc1 (configuration not stated)	-0.89	x	-0.64	13	12	4.4*	-4.6	u
CC(=O)N1CCc2cc(C(=O)CN3CCN(c4cccc(Cl)c4)CC3)ccc21	-3*	-9	-3.5*	17	-12	5.9*	22	16
COc1ccc(C2C=C(c3cccs3)Nc3nc(CCCO)nn32)cc1 (configuration not stated)	-18*	18	0.084	-2	-16	288*	2868*	2408*
O=C(NC1=NCCS1)C1Cc2ccccc2CN1C(=O)c1ccccc1 (configuration not stated)	-0.51	x	0.13	10	15	0.24	x	x
CN(Cc1cccs1)c1ncnc2sccc12	-0.37	8	2.9	-13	8	2.6*	-3.4	-87*
CCOC(=O)CSc1nc2sc3c(c2c(=O)n1C1CCCCC1)CCN(C)C3	x	28	x	x	x	x	x	x
COCc1cc(CN2CCCC2)c(O)c2ncccc12	-0.42	x	-1.2	-44	-50	-1.2	x	x
O=c1oc2ccccc2c2nccnc12	0.77	x	-0.26	0	-16	0.16	x	x
Cc1ccc(C)c(N2CCN(C(=O)c3cc4ccccn4n3)CC2)c1	-0.77	x	1.7	-14	-11	31*	55	10
CN(C)c1nc(OCC(=O)NC(C)(C)C)nc(N(C)C)n1	0.88	-36	-0.23	-1	1	0.15	x	x
